# Screening data: PubChem, The Scripps Research Institute Molecular Screening Center
# Hits are enriched below; roughly 4.6% of the tested compounds scored in any of these assays.
# TAAR1 antagonist: antagonists of human TAAR1. Q96RJ0. CHO RD-HGA16 TAAR1, Fluo-8 calcium fluorescence, antagonist. inhibition, % at 3 µM. actives 1.5% (n = 360,000);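 active means inhibition above a per-plate cutoff, the mean inhibition of test compounds on that plate plus 3 SD, cut at about 49% in these data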;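 further: 0% = DMSO plus EC80 beta-PEA response and 100% = DMSO alone without agonist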
#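 Material: CHO RD-HGA16 cells bearing hTAAR1; compound dosing: one-point dosing, 3 µM nominal final; schedule: dye loading 75 min at 37 °C, then 30 min room temperature; measured by: calcium fluorescence with Fluo-8; control set: vehicle and agonist controls; replication: n of 1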
# GPR7 antagonist: human neuropeptides B/W receptor 1 antagonism. P48145. GPR7-expressing cells, fluorescence antagonist assay. inhibition, % at 4.4 µM. actives 1.1% (n = 290,000). AID 1861; in the data active means inhibition above about 16%, passing the limit was not always enough;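 further: cells stimulated with the agonist NPW; 0% = agonist with vehicle and 100% = vehicle without agonist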
# Target sequence (P48145 whole entry, looked up): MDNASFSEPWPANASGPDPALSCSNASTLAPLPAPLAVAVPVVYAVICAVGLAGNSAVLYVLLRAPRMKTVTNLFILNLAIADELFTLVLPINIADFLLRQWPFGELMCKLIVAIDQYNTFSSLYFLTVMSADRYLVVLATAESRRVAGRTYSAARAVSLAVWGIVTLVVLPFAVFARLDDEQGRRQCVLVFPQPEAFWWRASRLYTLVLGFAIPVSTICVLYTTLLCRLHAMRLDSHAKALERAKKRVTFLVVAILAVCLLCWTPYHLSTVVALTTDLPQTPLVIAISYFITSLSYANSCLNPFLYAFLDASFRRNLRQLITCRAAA
# OX1R antag-1: antagonists of human orexin 1 receptor; actives 0.43% (n = 330,000); CHO/OX1R cells, Fluo-8 calcium fluorescence, orexin A; inhibition, % at 5 µM; O43613;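 active means inhibition above its plate's threshold, mean inhibition of all tested compounds on the plate plus 3 SD, cut at about 37% in these data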;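 further: 0% = orexin A challenge wells and 100% = SB-334867-A antagonist wells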
# Target sequence (O43613 whole entry, looked up): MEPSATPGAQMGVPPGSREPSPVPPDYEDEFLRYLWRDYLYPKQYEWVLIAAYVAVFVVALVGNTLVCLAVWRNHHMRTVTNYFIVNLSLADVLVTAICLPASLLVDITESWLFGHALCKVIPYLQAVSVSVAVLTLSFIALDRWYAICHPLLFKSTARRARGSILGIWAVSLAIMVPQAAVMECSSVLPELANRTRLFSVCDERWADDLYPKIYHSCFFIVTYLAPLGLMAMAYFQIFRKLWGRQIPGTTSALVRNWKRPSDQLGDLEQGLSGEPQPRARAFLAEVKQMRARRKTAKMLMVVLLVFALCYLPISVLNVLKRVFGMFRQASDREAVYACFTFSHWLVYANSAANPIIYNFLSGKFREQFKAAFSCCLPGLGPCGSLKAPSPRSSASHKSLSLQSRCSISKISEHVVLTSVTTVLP
# TAAR1 ag: agonists of human TAAR1; activation, % at 3 µM; AID 624467; Q96RJ0; actives 0.99% (n = 360,000); CHO RD-HGA16 TAAR1, Fluo-8 calcium fluorescence; vehicle wells 0%, saturating PEA agonist 100%;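 active means activation above the mean activation of all test compounds in the run plus 3 SD, cut at about 38% in these data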
#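 test system = CHO RD-HGA16 cells carrying human TAAR1 plus Gα16 | schedule = 17-24 h seeding, 75 min 37 °C dye, 30 min RT | compound dosing = 3 µM single concentration | control set = DMSO and PEA EC100 | replicates = n 1 | signal = Fluo-8 fluorescence, 5 s baseline then 140 s kinetic read | measure = percent activation vs PEA EC100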
# OX1R antag-2: antagonists of human orexin 1 receptor (OX1R); OX1R-expressing cells, FRET antagonist read-out; inhibition, % at 6.6 µM; actives 1.8% (n = 330,000); in the data active means inhibition mostly above about 38%, no sharp cut-off; inactive means mostly below about 40%;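 further: 0% = agonist challenge alone and 100% = reference antagonist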
# CHO parental Ca: counter-screen: ATP calcium response change in parental CHO cells; parental CHO-K1, ATP-induced calcium, Fluo-8 fluorescence; inhibition, % at 5.6 µM; actives 0.63% (n = 330,000); AID 463079;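 active means inhibition above that plate's mean sample inhibition plus 3 SD, cut at about 26% in these data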;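 further: 0% = ATP-challenged DMSO wells and 100% = DMSO wells without ATP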
#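 Measured by: calcium-sensitive Fluo-8 fluorescence / Test system: CHO parental line / Controls: ATP-challenged DMSO wells low, unchallenged DMSO wells high / Measure: % inhibition / Compound: single nominal dose of 5.6 µM per compound / Replicates: single well per compound, no replicates / Reagent: ATP as calcium-mobilizing challenge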
# OX1R Ca confirm: OX1R (human) antagonism, confirmed | shares compounds with OX1R antag-1 | AID 492963 | CHO/OX1R cells, orexin A calcium Fluo-8 fluorescence | actives 38% (n = 1,100) | inhibition, % at 5 µM; in the data active means inhibition above about 29%;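 further: 0% = agonist challenge alone and 100% = reference antagonist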
# CHO Ca triplic: counter-screen for OX1R antagonists: effect in parental CHO cells; shares compounds with OX1R antag-1; parental CHO-K1, ATP-induced calcium, Fluo-8 fluorescence; inhibition, % at 5.6 µM; actives 9.3% (n = 1,100); AID 492965;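 active means inhibition above a per-plate limit, the mean inhibition of that plate's test compounds plus 3 SD, cut at about 25% in these data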;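 further: 0% = ATP challenge with DMSO and 100% = DMSO without ATP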
# OX1R HTRF confirm: OX1R (human) antagonism, HTRF confirmed. shares compounds with OX1R antag-2. OX1R-expressing cells, HTRF antagonist assay. inhibition, % at 6.6 µM. actives 49% (n = 1,800). AID 492964; in the data active means inhibition above about 55%;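 further: CHO cells expressing OX1R stimulated with orexin A at about EC80; 0% = agonist challenge alone and 100% = reference antagonist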
# CHO-K1 HTRF: counter-screen: parental CHO-K1 HTRF response; shares compounds with OX1R antag-2; parental CHO-K1 cells, HTRF counterscreen; inhibition, % at 6.6 µM; actives 48% (n = 1,800); AID 493232; in the data active means inhibition above about 17%;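 further: 0% = agonist challenge with vehicle and 100% = vehicle alone without agonist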
# * marks the source's active call; other numbers are inactive results; . = not tested or not shown.
SMILES,TAAR1 antagonist,GPR7 antagonist,OX1R antag-1,TAAR1 ag,OX1R antag-2,CHO parental Ca,OX1R Ca confirm,CHO Ca triplic,OX1R HTRF confirm,CHO-K1 HTRF
O=C(O)c1ccc(N2CCN(C(c3ccccc3)c3ccccc3)CC2)c([N+](=O)[O-])c1,29.8,-12.4,-6.5,0.1,-3.5,3.9,.,.,.,.
CCOc1ccccc1C(=O)NCCNC(=O)c1ccccc1OCC,9.0,.,64.6*,2.7,80.3*,-5.0,76.6*,-14.1,52.0,9.8
COc1ccc2c(c1)[nH]c(=O)c1sc3ccccc3c12,.,-8.6,32.2,.,71.4*,4.2,39.0*,-3.5,92.3*,5.7
Cc1cnn2c(C3CC3)ccnc12,-27.3,3.1,22.4,2.6,10.4,2.8,1.8,-6.0,.,.
N#C/C(=N\Nc1cccc([N+](=O)[O-])c1)C(=O)c1ccc(Br)cc1,32.6,-8.9,42.2*,3.4,93.7*,25.9,21.5,50.1*,39.0,18.9*
Cc1ccc(NC(=O)c2ccc3ccccc3n2)nc1,-20.1,-3.9,38.8,3.2,86.9*,-19.2,37.9*,-11.8,97.1*,-3.5
Cc1csc(NC(=O)CCc2nc3ccccc3s2)n1,-7.6,-14.8,-16.1,2.7,29.8,-29.7,.,.,.,.
CSc1ncnc2c1ncn2CCCN1CCN(Cc2c(C)cc(C)cc2C)CC1,-9.9,.,.,-0.8,.,.,.,.,.,.
Cc1ccc2sc3ccc(NC(=O)c4ccccc4Cl)cc3c(=O)c2c1,17.7,-3.2,36.8,5.2,71.2*,-16.8,20.7,4.5,72.1*,18.2*
COc1ccc(OC)c(S(=O)(=O)NCC(c2ccco2)N2CCc3ccccc32)c1 (centres undefined),2.2,.,73.7*,4.3,89.9*,-8.7,78.9*,-7.7,88.6*,4.2
NNC(=O)c1cc2c(N3CCC(Cc4ccccc4)CC3)ncnc2s1,32.1,-8.3,31.5,11.4,8.0,17.4,13.8,10.5,.,.
O=C(CNc1cccc(S(=O)(=O)N2CCCC2)c1)Nc1ccc(C(F)(F)F)cc1,17.9,.,25.0,19.4,20.2,20.1,3.7,12.3,.,.
COc1ccc(OCC(=O)NNc2c3ccccc3nc3ccccc23)cc1,58.6*,-12.9,41.1*,16.3,101.8*,7.5,2.0,-10.9,33.2,8.1
FC(F)(F)c1cnc(NNC(=S)Nc2cccnc2)c(Cl)c1,21.2,-0.3,-8.1,7.3,17.8,-1.7,.,.,.,.
CCCSc1nnc(NC(=O)Nc2ccc(F)cc2)s1,15.6,10.8,29.4,20.1,76.7*,9.4,9.7,20.8,47.6,10.5
COC(=O)C1=C(C)N=C2SC(C#N)=C(N)N2C1c1ccc(OCc2ccccc2)cc1 (centres undefined),17.9,-7.2,-1.9,11.8,24.0,-11.7,.,.,.,.
CC(=O)n1cc([C@H]2C=C(C(=O)Nc3ccccc3)O[C@@H](OCc3ccc(CO)cc3)C2)c2ccccc21,.,1.1,-3.3,.,13.2,-0.9,.,.,.,.
Cc1ccc([C@H]2C[C@@H](O)[C@H](n3cc(C4CC4)nn3)CN2Cc2cccs2)cc1,-30.4,.,.,3.3,.,.,.,.,.,.
Cc1ccc(NC(=O)c2cccc(S(=O)(=O)N3CCc4ccccc4C3)c2)nc1,19.0,.,32.2,2.5,39.1*,-19.7,-6.3,-12.0,35.5,4.2
O=C(Nc1nc2ccccc2s1)c1ccccc1,15.8,-6.1,-20.0,-0.5,10.3,-10.5,.,.,.,.
Cc1ccccc1-c1ccc2c(c1)[C@@H]1C[C@H]3[C@@H](CN1CC2)[C@H](C)OC(C1CCCCC1)N3C (some centres undefined),-16.9,.,.,2.1,.,.,.,.,.,.
CC(C)CC(NC=C1C(=O)OC(C)(C)OC1=O)C(=O)O (centres undefined),-5.7,-10.0,-2.2,1.8,4.2,7.2,.,.,.,.
COc1cccc(C2CC(OCCF)=CC(=O)O2)c1 (centres undefined),-7.7,.,.,0.8,.,.,.,.,.,.
O=c1c2ccccc2oc2cc(-c3ccc4cc[nH]c4c3)ccc12,1.8,.,75.1*,6.5,79.6*,-26.9,21.8,-7.5,77.7*,1.7
N#CCC(=O)Nc1ccc(C(=O)Nc2cccnc2)cc1,-12.7,-4.7,32.0,0.7,90.7*,-2.3,2.8,13.1,22.8,-2.8
SMILES,TAAR1 antagonist,GPR7 antagonist,OX1R antag-1,TAAR1 ag,OX1R antag-2,CHO parental Ca,OX1R Ca confirm,CHO Ca triplic,OX1R HTRF confirm,CHO-K1 HTRF
N#C/C(=N\Nc1ccc(Cl)cc1)C(=N)N1CCCCCC1,-10.7,6.5,24.4,11.1,17.3,10.6,-3.1,-1.6,.,.
Cc1ccc(C(=O)Nc2ccc(Br)c(C(F)(F)F)c2)cc1,13.3,-5.6,29.3,3.8,50.7*,-3.4,6.0,3.5,33.9,12.0
CC(=O)Nc1ccc(S(=O)(=O)N2CCSC2c2ccccc2Cl)cc1 (centres undefined),26.2,9.9,26.0,31.1,39.4,22.1,6.7,4.9,.,.
Oc1ccccc1-c1nc(NCC2CCCO2)c2ccccc2n1 (centres undefined),36.6,8.9,63.2*,5.0,96.7*,-20.6,44.2*,-7.4,87.8*,16.5
O=C(Nc1ccc2c(c1)OCCO2)c1ccc2ccccc2n1,1.2,-1.4,27.9,-0.8,107.4*,-17.6,21.9,3.2,86.8*,13.8
CC1CC(C)CN(C(=S)SCc2nc(N)nc(Nc3ccccc3)n2)C1 (centres undefined),-34.2,-5.7,40.5*,2.6,74.7*,-29.7,47.9*,-13.9,76.9*,3.6
CNCc1ccc(OCc2ccccc2)c(OC)c1,11.3,-6.6,-11.7,1.7,6.2,-13.1,.,.,.,.
O=C(COC(=O)c1cccs1)c1ccc2ccccc2c1,12.7,-8.6,38.0,1.1,37.1,20.3,7.7,-3.1,.,.
O=C(COC(=O)c1cc(-c2cccc(Br)c2)nc2ccccc12)NCC1CCCO1 (centres undefined),34.7,-2.1,44.3*,5.7,86.4*,-18.4,39.8*,-5.0,68.0*,11.6
COC(=O)c1cccc(NC(=S)NCc2ccc(Cl)cc2)c1,41.6,4.7,31.0,29.5,9.0,11.1,27.0,5.5,.,.
CCN(CC)C(=O)Oc1nnc(SC(C)C)n1-c1ccc(Cl)cc1,5.2,-5.9,-15.1,0.5,5.5,-15.2,.,.,.,.
CCC(C)(C)NC(=O)CN(C(=O)c1csnn1)c1ccccc1-c1ccccc1,-2.0,-11.4,71.8*,13.2,86.9*,-23.6,32.4*,11.4,83.7*,3.8
